Converted amounts (≈) assume the structure as drawn.
Tests used:
A549 [1] = assay: GI values against A549 cells (lung cancer); assay type: functional; settings: Homo sapiens
[2] = GI values against KB cells (nasopharyngeal carcinoma); assay type: functional; settings: Homo sapiens
Human betaherpesvirus 5 = assay: Inhibitory activity against human cytomegalovirus (HCMV); assay type: functional; settings: for IC50: read-out: ID50 (the source's name)
Procedure, shortened: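 Confluent HEL fibroblasts infected with Towne strain CMV at 1–2 PFU/cell, with or without a drug dilution series. Antiviral effect read either as extracellular virus yield (day-6 supernatant titred by plaque assay on HEL, counted at 2 weeks) or as viral DNA by 32P-CMV-probe dot hybridization with scintillation counting of dots.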

CAKI-1 [3] = assay: GI values against CAKI-1 cells(renal carcinoma); assay type: functional; settings: Homo sapiens
CAKI-1 [4] = assay: % inhibition against CAKI-1 cells(renal carcinoma) at 4 ug/mL.; assay type: functional; settings: Homo sapiens
A549 [5] = assay: % inhibition against A549 cells (lung cancer) at 0.4 ug/mL; assay type: functional; settings: Homo sapiens
CAKI-1 [6] = assay: % inhibition against CAKI-1 cells(renal carcinoma) at 0.4 ug/mL.; assay type: functional; settings: Homo sapiens
[7] = % inhibition against KB cells (nasopharyngeal carcinoma) at 0.4 ug/mL; assay type: functional; settings: Homo sapiens
HEL = assay: Inhibitory activity against HEL cells; assay type: functional; settings: Homo sapiens, read-out: ED50 (the source's name)
Procedure, shortened: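 Human embryonic lung fibroblasts in MEM/10% FBS, 6% CO2, seeded at 50 000 cells/mL with a drug dilution series. Exposure 15 days; viability and cell counts by trypan blue. ED50 (50% growth reduction versus untreated cells) interpolated from dose–response data.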

[8] = % inhibition against KB cells (nasopharyngeal carcinoma) at 4 ug/mL; assay type: functional; settings: Homo sapiens
A549 [9] = assay: % inhibition against A549 cells (lung cancer) at 4 ug/mL; assay type: functional; settings: Homo sapiens
MCF7 [10] = assay: % inhibition against MCF-7 cells (breast cancer) at 4 ug/mL; assay type: functional; settings: Homo sapiens
MCF7 [11] = assay: % inhibition against MCF-7 cells (breast cancer) at 0.4 ug/mL; assay type: functional; settings: Homo sapiens
A549 [12] = assay: % inhibition against A549 cells (lung cancer) at 0.04 ug/mL; assay type: functional; settings: Homo sapiens
CAKI-1 [13] = assay: % inhibition against CAKI-1 cells(renal carcinoma) at 0.04 ug/mL.; assay type: functional; settings: Homo sapiens
[14] = Selectivity index (ED50/ID50) value of the compound; assay type: functional
Procedure, shortened: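 Ratio of ED50 for growing HEL cells (15-day trypan blue count) to ID50 against Towne strain CMV in HEL fibroblasts.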

MCF7 [15] = assay: % inhibition against MCF-7 cells (breast cancer) at 0.04 ug/mL; assay type: functional; settings: Homo sapiens
[16] = % inhibition against KB cells (nasopharyngeal carcinoma) at 0.04 ug/mL; assay type: functional; settings: Homo sapiens
Human alphaherpesvirus 1 [17] = assay: Effective dose required to inhibit 100% against herpesvirus simplex 1; assay type: functional
Procedure, shortened: (§1)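 Plaque elimination in pre-formed confluent Vero monolayers, HSV-1 strain KOS or HSV-2 strain 186, ~100 PFU inoculum for 30 min. Overlay medium had 0.5% calf serum, 1% carboxymethylcellulose and drug dilutions. Crystal violet fix/stain at 2 days; macroscopic plaques scored. ED100 = dilution fully eliminating plaques without monolayer toxicity. MIC = lowest dilution reducing plaque size/number. Repeated at least twice.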

Human alphaherpesvirus 2 [18] = assay: Effective dose required to inhibit 100% against herpesvirus simplex 2; assay type: functional; procedure, shortened: as §1
Human alphaherpesvirus 1 [19] = assay: Minimum inhibitory concentration against herpesvirus simplex 1; assay type: functional; procedure, shortened: as §1
Vero [20] = assay: Effective dose required to inhibit 25% of cell growth (Herpesvirus activity); assay type: functional, Chlorocebus sabaeus
Procedure, shortened: (§2)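 Cells seeded at 50 000 cells/mL with a drug dilution series, exposed 2 days; cell number by sulforhodamine B staining. ED25 interpolated from dose–response as the concentration cutting absorbency by 25%. MIC = lowest dilution giving detectable growth inhibition. Triplicate wells; absorbency within 5%, ED25 within 30% across independent tests.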

Vero [21] = assay: Minimum inhibitory concentration for cell growth inhibition (Herpesvirus activity); assay type: functional; settings: Chlorocebus sabaeus; procedure, shortened: as §2
Human alphaherpesvirus 2 [22] = assay: Minimum inhibitory concentration against herpesvirus simplex 2; assay type: functional; procedure, shortened: as §1
Homo sapiens = organism: Homo sapiens; assay: Cytotoxicity against HEL cells

Compound	GI50 (A549 [1]) [nM]	GI50 [2] [nM]	IC50 (Human betaherpesvirus 5) [nM]	GI50 (CAKI-1 [3]) [nM]	inhibition at 4 µg/mL (CAKI-1 [4]) [%]	inhibition at 0.4 µg/mL (A549 [5]) [%]	inhibition at 0.4 µg/mL (CAKI-1 [6]) [%]	inhibition at 0.4 µg/mL [7] [%]	EC50 (HEL) [nM]	inhibition at 4 µg/mL [8] [%]	inhibition at 4 µg/mL (A549 [9]) [%]	inhibition at 4 µg/mL (MCF7 [10]) [%]	inhibition at 0.4 µg/mL (MCF7 [11]) [%]	ID90 (Human betaherpesvirus 5) [nM]	inhibition at 0.04 µg/mL (A549 [12]) [%]	inhibition at 0.04 µg/mL (CAKI-1 [13]) [%]	SI [14]	inhibition at 0.04 µg/mL (MCF7 [15]) [%]	inhibition at 0.04 µg/mL [16] [%]	also measured
COc1cc([C@@H]2c3cc4c(cc3[C@@H](Nc3ccc(F)cc3)[C@H]3COC(=O)[C@H]23)OCO4)cc(OC)c1O	251	251	650	316																
COc1cc([C@@H]2c3cc4c(cc3[C@@H](Nc3ccc(F)cc3)[C@H]3COC(=O)[C@]23F)OCO4)cc(OC)c1O	2000	2000	970	> 10000	44.3	26.2	15.3	10.1	6100	70.9	61.4	61.2	20	4470	16.1	10.3	6.2	13.2	7.5	
COc1cc([C@@H]2c3cc4c(cc3[C@@H](Nc3ccc(N)cc3)[C@H]3COC(=O)[C@]23F)OCO4)cc(OC)c1O	3980	3980	2540	> 10000	38	7.7	2.5	7.5	7500	61.5	51	48.1	5.8	5020	0	0	3	0	0	
COc1cc([C@@H]2c3cc4c(cc3[C@@H](Nc3ccc([N+](=O)[O-])cc3)[C@H]3COC(=O)[C@]23F)OCO4)cc(OC)c1O	3980	> 10000	1450	> 10000	21.9	6.5	2.6	3.8	6090	41.6	51.8	42.1	7.3	4600	0	0.8	4.2	0.9	0	
COc1cc([C@@H]2c3cc4c(cc3[C@@H](Nc3ccc([N+](=O)[O-])cc3)[C@H]3COC(=O)[C@H]23)OCO4)cc(OC)c1O	158	501	350	158																
COc1cc([C@@H]2c3cc4c(cc3[C@H](O)[C@H]3COC(=O)[C@]23F)OCO4)cc(OC)c1OC	3980	31.6	> 5000	> 10000	40.5	69.6	39.7	72		87.4	73.1	51	48	>5000	59.4	18.1		34.2	53.3	ED100 (Human alphaherpesvirus 1 [17]): 10 µM; ED100 (Human alphaherpesvirus 2 [18]): 1000 nM; MIC (Human alphaherpesvirus 1 [19]): 1 µM (≈ 0.432 µg/mL); ED25 (Vero [20]): 1000 nM; MIC (Vero [21]): 0.8 µM (≈ 0.346 µg/mL); MIC (Human alphaherpesvirus 2 [22]): 0.1 µM (≈ 0.0432 µg/mL)
COc1cc([C@@H]2c3cc4c(cc3[C@@H](Nc3ccc5c(c3)OCCC5=O)[C@H]3COC(=O)[C@H]23)OCO4)cc(OC)c1O	100	631		126																
COc1cc([C@@H]2c3cc4c(cc3[C@@H](Nc3ccc(C#N)cc3)[C@H]3COC(=O)[C@]23F)OCO4)cc(OC)c1O			760		28.4	11.9	9.5	4.2	8430	30.5	52.5	45.8	8.2	4290	11.1	7.9	11.1	7.7	5	
COc1cc([C@@H]2c3cc4c(cc3[C@H](O)[C@H]3COC(=O)[C@H]23)OCO4)cc(OC)c1OC [PODOFILOX]	7.94		< 100	100																ED100 (Human alphaherpesvirus 1 [17]): 0.05 µM; ED100 (Human alphaherpesvirus 2 [18]): 100 nM; MIC (Human alphaherpesvirus 1 [19]): 0.01 µM (≈ 0.00414 µg/mL); ED25 (Vero [20]): 20 nM; MIC (Vero [21]): 0.008 µM (≈ 0.00332 µg/mL); MIC (Human alphaherpesvirus 2 [22]): 0.01 µM (≈ 0.00414 µg/mL)
COc1cc([C@@H]2c3cc4c(cc3[C@H](O[Si](C)(C)C(C)(C)C)[C@H]3COC(=O)[C@H]23)OCO4)cc(OC)c1OC																				ED100 (Human alphaherpesvirus 1 [17]): 10 µM; ED100 (Human alphaherpesvirus 2 [18]): 1000 nM; MIC (Human alphaherpesvirus 1 [19]): 1 µM (≈ 0.529 µg/mL); ED25 (Vero [20]): 6000 nM; MIC (Vero [21]): 3 µM (≈ 1.59 µg/mL); MIC (Human alphaherpesvirus 2 [22]): 0.1 µM (≈ 0.0529 µg/mL)
COc1cc([C@@H]2c3cc4c(cc3[C@@H](Nc3ccc(N)cc3)[C@H]3COC(=O)[C@H]23)OCO4)cc(OC)c1O	316	794	1250	316																
COc1cc([C@@H]2c3cc4c(cc3[C@H](O[Si](C)(C)C(C)(C)C)[C@H]3COC(=O)[C@]23F)OCO4)cc(OC)c1OC																				ED25 (Vero [20]): 25000 nM; MIC (Vero [21]): 6 µM (≈ 3.28 µg/mL)
COc1cc([C@@H]2c3cc4c(cc3[C@@H](Nc3ccc(C#N)cc3)[C@H]3COC(=O)[C@H]23)OCO4)cc(OC)c1O			620																	
COc1cc([C@@H]2c3cc4c(cc3[C@@H](O)[C@H]3COC(=O)[C@]23F)OCO4)cc(OC)c1O			> 5000		39	34.3	10.6	25.6	8200	64	78.1	53.8	21.8	>5000	0	0	< 1.6	0	0	
COc1cc([C@@H]2c3cc4c(cc3[C@@H](O[C@@H]3O[C@@H]5CO[C@@H](C)O[C@H]5[C@H](O)[C@H]3O)[C@H]3COC(=O)[C@H]23)OCO4)cc(OC)c1O [ETOPOSIDE]	6310	200	1030	6310													8.4			ED50 (Homo sapiens): 8640 nM
